From ChEMBL document CHEMBL5252669, “Semisynthetic blasticidin S ester derivatives show enhanced antibiotic activity” (RSC Med Chem, 2023)
Converted amounts (≈) assume the structure as drawn. The source made the active and inactive calls. The calls are words filed in the database; no cut-off is given here.

What was measured:
Enterococcus [1] = assay: Antibacterial activity against vancomycin-resistant Enterococcus incubated for 20 hrs by broth microdilution method
[2] = Selectivity index, ratio of CC50 for human MRC5 cells to IC50 for Acinetobacter baumannii ATCC 17978; type: toxicity; details: read-out: Ratio CC50/IC50
Enterococcus faecalis [3] = assay: Antibacterial activity against Enterococcus faecalis ATCC 29212 incubated for 20 hrs by broth microdilution method; details: ATCC 29212, 20 h
[4] = Cytotoxicity against human MRC5 cells incubated for 24 hrs by MTS assay; type: toxicity, cell-based
Method in brief: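 MRC-5 lung fibroblasts seeded 5000 per well; medium replaced with compound 16–192 μg mL−1 or matching 1:1 methanol:water vehicle; 24 h, then MTS 3–4 h; absorbance 490 nm; viability relative to untreated cells, normalized to vehicle; CC50 from two independent assays in duplicate, mean ± SD.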

Acinetobacter baumannii [5] = assay: Potency index, ratio of blasticidin-S MIC to test compound MIC for Acinetobacter baumannii; type: functional
[6] = Selectivity index, ratio of CC50 for human MRC5 cells to IC50 for MexAB-OprM deleted Pseudomonas aeruginosa; type: toxicity; details: read-out: Ratio CC50/IC50
[7] = Selectivity index, ratio of CC50 for human MRC5 cells to IC50 for Enterococcus faecalis ATCC 29212; type: toxicity; details: read-out: Ratio CC50/IC50
Candida albicans [8] = assay: Antifungal activity against Candida albicans incubated for 16 hrs by broth microdilution method; type: functional
[9] = Selectivity index, ratio of CC50 for human MRC5 cells to IC50 for NorA deleted Staphylococcus aureus; type: toxicity; details: read-out: Ratio CC50/IC50
Klebsiella pneumoniae = assay: Antibacterial activity against Klebsiella pneumoniae ATCC 29665 incubated for 16 hrs by broth microdilution method; type: functional, organism-based; details: for IC50: ATCC 29665, 16 h; for MIC: ATCC 29665, time 16 hrs
Staphylococcus aureus [10] = assay: Antibacterial activity against wild type Staphylococcus aureus 8810 incubated for 16 hrs by broth microdilution method; type: functional, organism-based; details: for IC50: Staphylococcus aureus, 8810, 16 h; for MIC: Staphylococcus aureus, 8810, time 16 hrs
Method in brief: (§1)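 Cation-adjusted Mueller-Hinton broth microdilution. Overnight cultures from single colonies were diluted to OD600 0.004. Final compound range was 256–2 μg mL−1 in 1:1 methanol/water vehicle, with doxycycline and vehicle controls. Plates were incubated 16 h at 37 °C. OD600 was normalized to controls, and MIC was the lowest concentration inhibiting >90% growth. Two biological replicates in duplicate; reported as a range.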

[11] = Selectivity index, ratio of CC50 for human MRC5 cells to IC50 for Staphylococcus aureus; type: toxicity; details: read-out: Ratio CC50/IC50
Acinetobacter baumannii [12] = assay: Antibacterial activity against Acinetobacter baumannii ATCC 17978 incubated for 16 hrs by broth microdilution method; type: functional, organism-based; details: for IC50: ATCC 17978, 16 h; for MIC: ATCC 17978, time 16 hrs
[13] = Selectivity index, ratio of CC50 for human MRC5 cells to IC50 for methicillin resistant Staphylococcus aureus; type: toxicity; details: read-out: Ratio CC50/IC50
Pseudomonas aeruginosa = assay: Antibacterial activity against MexAB-OprM deleted Pseudomonas aeruginosa incubated for 16 hrs by broth microdilution method; type: functional, organism-based; details: for IC50: 16 h; for MIC: time 16 hrs
[14] = Selectivity index, ratio of CC50 for human MRC5 cells to IC50 for vancomycin-resistant Enterococcus; type: toxicity; details: read-out: Ratio CC50/IC50
Escherichia coli = assay: Potency index, ratio of blasticidin-S MIC to test compound MIC for Escherichia coli; type: functional
Staphylococcus aureus [15] = assay: Antibacterial activity against methicillin resistant Staphylococcus aureus ATCC 43300 incubated for 16 hrs by broth microdilution method; type: functional, organism-based; details: for IC50: ATCC 43300, 16 h; for MIC: ATCC 43300, time 16 hrs
Method in brief: as §1

[16] = Selectivity index, ratio of CC50 for human MRC5 cells to IC50 for Klebsiella pneumoniae ATCC 29665; type: toxicity; details: read-out: Ratio CC50/IC50
Staphylococcus aureus [17] = assay: Potency index, ratio of blasticidin-S MIC to test compound MIC for Staphylococcus aureus; type: functional
Saccharomyces cerevisiae = assay: Antifungal activity against Saccharomyces cerevisiae incubated for 16 hrs by broth microdilution method; type: functional
Staphylococcus aureus [18] = assay: Antibacterial activity against NorA deleted Staphylococcus aureus incubated for 16 hrs by broth microdilution method; type: functional, organism-based; details: for IC50: 16 h; for MIC: time 16 hrs
Method in brief: as §1

Staphylococcus aureus [19] = assay: Antibacterial activity against NorA deleted Staphylococcus aureus assessed as zone of inhibition incubated for 18 hrs by spot on lawn assay; type: functional, organism-based
Method in brief: (§2)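 Overnight LB cultures diluted to OD600 0.01 in 0.7% LB top agar, overlaid on 1.5% LB agar; 5 mg mL−1 aqueous compound spotted at 35, 25, 10 and 5 μg with 1:1 water/methanol vehicle spot; 37 °C, 18 h; inhibition zone diameter measured by ruler.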

Candida albicans [20] = assay: Antifungal activity against Candida albicans assessed as zone of inhibition incubated for 18 hrs by spot on lawn assay; type: functional, organism-based
Method in brief: as §2

Enterococcus faecalis [21] = assay: Antibacterial activity against Enterococcus faecalis ATCC 29212 assessed as zone of inhibition incubated for 18 hrs by spot on lawn assay; type: functional, organism-based
Method in brief: as §2

Staphylococcus aureus [22] = assay: Antibacterial activity against methicillin resistant Staphylococcus aureus assessed as zone of inhibition incubated for 18 hrs by spot on lawn assay; type: functional, organism-based
Method in brief: (§3)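 Spot-on-lawn assay. Plates of 1.5% agar in LB were overlaid with 0.7% LB agar seeded with overnight culture at 0.01 OD600. Aqueous 5 mg mL−1 solutions were spotted at 35, 25, 10 and 5 μg, with a 1:1 water/methanol vehicle spot. After 18 h at 37 °C, inhibition zone diameters were measured with a ruler.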

Enterococcus [23] = assay: Antibacterial activity against vancomycin-resistant Enterococcus assessed as zone of inhibition incubated for 18 hrs by spot on lawn assay; type: functional, organism-based
Method in brief: as §3

Staphylococcus aureus [24] = assay: Antibacterial activity against Staphylococcus aureus assessed as zone of inhibition incubated for 18 hrs by spot on lawn assay; type: functional, organism-based
Method in brief: as §2

CN(CC[C@H](N)CC(=O)N[C@H]1C=C[C@H](n2ccc(N)nc2=O)O[C@@H]1C(N)=O)C(=N)N.Cl.Cl.Cl
IC50 (Enterococcus [1]): 69.6 µg/mL
MIC (Enterococcus [1]): 128 µg/mL
selectivity ratio [2]: 3
IC50 (Enterococcus faecalis [3]): 12.9 µg/mL
MIC (Enterococcus faecalis [3]): 32 µg/mL
CC50 at 24 h [4]: 9.4 µg/mL
PI (Acinetobacter baumannii [5]): 16
selectivity ratio [6]: 0.5
selectivity ratio [7]: 0.7
MIC (Candida albicans [8]): 256 µg/mL
selectivity ratio [9]: 0.2
IC50 (Klebsiella pneumoniae): 9.3 µg/mL
MIC (Klebsiella pneumoniae): 16 µg/mL
IC50 (Staphylococcus aureus [10]): 15.2 µg/mL
MIC (Staphylococcus aureus [10]): 32 µg/mL
selectivity ratio [11]: 0.6
IC50 (Acinetobacter baumannii [12]): 3 µg/mL
MIC (Acinetobacter baumannii [12]): 8 µg/mL
selectivity ratio [13]: 0.6
IC50 (Pseudomonas aeruginosa): 19.7 µg/mL
MIC (Pseudomonas aeruginosa): 64 µg/mL
selectivity ratio [14]: 0.1
PI (Escherichia coli): 8
IC50 (Staphylococcus aureus [15]): 15.4 µg/mL
MIC (Staphylococcus aureus [15]): 32 µg/mL
selectivity ratio [16]: 1
PI (Staphylococcus aureus [17]): 8
MIC (Saccharomyces cerevisiae): 64 µg/mL
IC50 (Staphylococcus aureus [18]): 41.6 µg/mL
MIC (Staphylococcus aureus [18]): 64 µg/mL

CN(CC[C@H](N)CC(=O)N[C@H]1C=C[C@H](n2ccc(N)nc2=O)O[C@@H]1C(=O)OCCc1ccccc1)C(=N)N
IC50 (Enterococcus [1]): 13.8 µg/mL (≈ 26.2 µM)
MIC (Enterococcus [1]): 32 µg/mL (≈ 60.8 µM)
selectivity ratio [2]: 0.2
IC50 (Enterococcus faecalis [3]): 6.9 µg/mL (≈ 13.1 µM)
MIC (Enterococcus faecalis [3]): 8 µg/mL (≈ 15.2 µM)
CC50 at 24 h [4]: 18.5 µg/mL (≈ 35.1 µM)
selectivity ratio [6]: 0.2
selectivity ratio [7]: 2.7
MIC (Candida albicans [8]): > 128 µg/mL
Activity (Staphylococcus aureus [19]): Active
selectivity ratio [9]: 0.7
Activity (Candida albicans [20]): inactive
Activity (Enterococcus faecalis [21]): Active
IC50 (Klebsiella pneumoniae): 57.1 µg/mL (≈ 108 µM)
MIC (Klebsiella pneumoniae): > 128 µg/mL
IC50 (Staphylococcus aureus [10]): 18.1 µg/mL (≈ 34.4 µM)
MIC (Staphylococcus aureus [10]): 64 µg/mL (≈ 122 µM)
selectivity ratio [11]: 1
IC50 (Acinetobacter baumannii [12]): 113 µg/mL (≈ 215 µM)
MIC (Acinetobacter baumannii [12]): > 128 µg/mL
selectivity ratio [13]: 1.2
IC50 (Pseudomonas aeruginosa): 76.9 µg/mL (≈ 146 µM)
MIC (Pseudomonas aeruginosa): > 128 µg/mL
Activity (Staphylococcus aureus [22]): Active
selectivity ratio [14]: 1.4
Activity (Enterococcus [23]): Active
IC50 (Staphylococcus aureus [15]): 16.1 µg/mL (≈ 30.6 µM)
MIC (Staphylococcus aureus [15]): 32 µg/mL (≈ 60.8 µM)
selectivity ratio [16]: 0.3
MIC (Saccharomyces cerevisiae): 64 µg/mL (≈ 122 µM)
IC50 (Staphylococcus aureus [18]): 27.3 µg/mL (≈ 51.8 µM)
MIC (Staphylococcus aureus [18]): 64 µg/mL (≈ 122 µM)
Activity (Staphylococcus aureus [24]): Active

CCOC(=O)[C@H]1O[C@@H](n2ccc(N)nc2=O)C=C[C@@H]1NC(=O)C[C@@H](N)CCN(C)C(=N)N.Cl.Cl.Cl
IC50 (Enterococcus [1]): 34.4 µg/mL
MIC (Enterococcus [1]): 64 µg/mL
selectivity ratio [2]: 0.3
IC50 (Enterococcus faecalis [3]): 9.9 µg/mL
MIC (Enterococcus faecalis [3]): 16 µg/mL
CC50 at 24 h [4]: 8.9 µg/mL
selectivity ratio [6]: 0.1
selectivity ratio [7]: 0.9
MIC (Candida albicans [8]): > 256 µg/mL
Activity (Staphylococcus aureus [19]): Active
selectivity ratio [9]: 0.4
Activity (Candida albicans [20]): inactive
Activity (Enterococcus faecalis [21]): Active
IC50 (Klebsiella pneumoniae): 73.9 µg/mL
MIC (Klebsiella pneumoniae): > 128 µg/mL
IC50 (Staphylococcus aureus [10]): 11.6 µg/mL
MIC (Staphylococcus aureus [10]): 32 µg/mL
selectivity ratio [11]: 0.8
IC50 (Acinetobacter baumannii [12]): 30.4 µg/mL
MIC (Acinetobacter baumannii [12]): 64 µg/mL
selectivity ratio [13]: 0.5
IC50 (Pseudomonas aeruginosa): 67 µg/mL
MIC (Pseudomonas aeruginosa): > 128 µg/mL
Activity (Staphylococcus aureus [22]): Active
selectivity ratio [14]: 0.3
Activity (Enterococcus [23]): Active
IC50 (Staphylococcus aureus [15]): 17 µg/mL
MIC (Staphylococcus aureus [15]): 32 µg/mL
selectivity ratio [16]: 0.1
MIC (Saccharomyces cerevisiae): 32 µg/mL
IC50 (Staphylococcus aureus [18]): 20 µg/mL
MIC (Staphylococcus aureus [18]): 32 µg/mL
Activity (Staphylococcus aureus [24]): Active
